≈ marks a conversion by molar mass, not a printed value.
Experiments:
Cytotoxicity assay [1] = format: cell-based; settings: human, HepG2 cells
Outline: (§1)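 Cells were kept in RPMI 1640 with 10% FBS, penicillin and streptomycin at 37 °C in humidified 5% CO2, and subcultured every 3–4 days. They were seeded at 1 × 10^4 cells/well and left 24 h. Medium was then replaced with test samples, with doxorubicin as reference, for 24 h at 37 °C. CellTiter-Blue was added for 2 h at 37 °C, and fluorescence was read at ex 560/em 590 nm.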

Cytotoxicity assay [2] = format: cell-based; settings: human, HaCaT keratinocytes
Outline: as §1

COc1cccc2c1C(=O)c1c(O)c3c(c(O)c1C2=O)C[C@@](O)(C(=O)CO)C[C@@H]3O[C@H]1C[C@H](N)[C@H](O)[C@H](C)O1 [doxorubicin]
IC50 at 24 h (Cytotoxicity assay [1]): 11.4 ± 0.5 µg/mL (≈ 21 µM) | IC50 at 24 h (Cytotoxicity assay [2]): 19.8 ± 0.8 µg/mL (≈ 36.4 µM)

Source: paper PMC9933231 (ACS Omega, 2023)
